Measured values taken from paper PMC4121111 (Clinical cancer research : an official journal of the …, 2014).

Tests used:
GRPR [1] = target: T1, GRPR (Homo sapiens, UniProt P30550); assay: Cell binding study by FACS, PC3 cells; format: cell-based; details: 3×10^5 cells, 3 pmoles agent in PBS, 15 min, 4 °C, triplicates
Outline: (§1)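 Cell lines came from ATCC and were grown per supplier instructions. 3×10^5 cells were incubated with 3 pmoles dye-peptide conjugate in PBS for 15 min at 4 °C, and cell fluorescence was measured. A scrambled-peptide conjugate served as control. For PC3 only, specificity was tested by co-incubation with bombesin (1.5×10−11 to 1.5×10−8 moles). Triplicates.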

[2] = Blood metabolism in living mice; format: in vivo
GRPR in PC3 tumors = GRPR in PC3 tumors (Homo sapiens, UniProt P30550); assay: Photoacoustic imaging of GRPR in PC3 tumors in mice; format: in vivo; details: 30 to 60 minutes post injection of 10 nmol
Chain of GRPR in PC3 tumors (P30550 whole entry): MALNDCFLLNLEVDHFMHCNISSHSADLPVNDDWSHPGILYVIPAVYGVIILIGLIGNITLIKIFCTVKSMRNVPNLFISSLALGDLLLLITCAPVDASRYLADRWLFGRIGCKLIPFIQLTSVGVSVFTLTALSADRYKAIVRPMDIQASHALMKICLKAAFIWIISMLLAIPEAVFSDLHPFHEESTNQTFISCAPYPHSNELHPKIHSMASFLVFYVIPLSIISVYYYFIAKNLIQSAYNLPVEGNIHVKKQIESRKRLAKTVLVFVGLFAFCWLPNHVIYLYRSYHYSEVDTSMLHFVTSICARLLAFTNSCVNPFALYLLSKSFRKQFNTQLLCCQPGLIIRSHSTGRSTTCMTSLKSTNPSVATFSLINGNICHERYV
Outline: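 Eight-week-old male nude mice carried flank PC3 xenografts (3 million cells, tumors 0.5–0.7 cm). Imaging used photoacoustic CT at 750 nm (100 views, 100 pulses/view) before and 30 and 60 min after tail-vein injection of 10 nmol agent in 200 µL PBS pH 7.4. The scrambled-peptide control group had n=4 and the active group n=6. 3D filtered back-projection; standard deviation.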

GRPR [3] = target: T1, GRPR; assay: Cell binding study by FACS, LNCaP cells; format: cell-based; details: 3×10^5 cells, 3 pmoles agent in PBS, 15 min, 4 °C, triplicates
Outline: as §1

GRPR [4] = details: cited from earlier work

T1 sequence (P30550 whole entry): as above

binding to PC3 cells (cell fluorescence) (GRPR [1]) | course of tumor photoacoustic signal over time (GRPR in PC3 tumors) | binding to LNCaP cells (cell fluorescence) (GRPR [3]) | Substance | blood lifetime [2] | level present in blood at 60 minutes postinjection ([2]; HPLC) | composition in mouse blood at 30 minutes post injection (HPLC) ([2]; blood, 30 minutes post injection, HPLC, three mice) | proteolysis in mouse blood ([2]; blood, 30 minutes postinjection, HPLC) | composition in mouse blood at one hour post injection (HPLC) ([2]; blood, 60 minutes post injection, HPLC) | binding affinity (GRPR [4]) | functional activity (GRPR [4])
intense labeling | increased over time | minimal binding | GGGdFQWAVGHStaL-NH2 [AA3G-740] | short blood lifetime | low level | major peak observed in blood at 30 minutes post injection was of the parent | no indication of proteolysis | intact agent was still the major component | – | –
– | – | – | dFQWAVGHStaL-NH2 | – | – | – | – | – | high affinity binding | antagonist activity
did not show appreciable binding | – | – | GGGHdFGWStaAQLV-NH2 [CAA3G-740] | – | – | – | – | – | – | –
